Compound activity: PubChem BioAssay, Broad Institute
HIF activator: HIF pathway transcriptional activators, primary screen, cell-based, U2OS HRE-luciferase, luminescence; U2OS HRE-luciferase reporter; normalized: DMSO 0%, desferrioxamine 100%; AID 1910, 2009; hit rate 0.32% among 300,000; activation, % at 7.5 µM (by protocol);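 active = mean activation of at least 10% of the iron chelator positive control signal, with at least half of replicates also reaching 10%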
ARNT-TACC3 inh: disruptors of ARNT/TACC3 protein interaction, primary screen, biochemical, AlphaScreen, single concentration. Transforming acidic coiled-coil-containing protein 3 (Homo sapiens), Q9Y6A5. hit rate 0.66% among 390,000. inhibition, % at 9.99 µM. AID 623870, 2012. AlphaScreen His-ARNT PAS-B/GST-TACC3 binding, luminescence; TACC3 fragment carries E629A point mutation;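 active = mean inhibition of replicates at least 50% and at least half of replicates each reaching 50%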;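 note: 0% = complete ARNT plus TACC3 wells and 100% = ARNT alone without TACC3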
AI-2 QS mod: Vibrio harveyi AI-2 quorum sensing modulators, primary screen, JMH597 strain, luminescence/OD600 ratio; Vibrio harveyi JMH597 AI-2 luminescence/OD600 ratio, 9 h; active compounds read low; strain lacks LuxN and CqsS sensors; 0 = neutral-control median; activity change, % at 7.5 µM; hit rate 0.4% among 300,000; AID 2094, 2009; in the data active = activity change below about -75%, passing the limit was not always enough;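 note: luminescence divided by OD600 gain over 9 h not by final OD600 alone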
T cruzi repl: inhibitors of intracellular T. cruzi growth, primary screen, luminescence, NIH3T3 host cells. T. cruzi beta-gal in NIH3T3, 90 h. inhibition, % (no concentration beside the values). hit rate 1.4% among 300,000. AID 1885, 2009;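 active = mean inhibition across valid replicates above about 55%, limit read from the data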;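 note: signal also drops with host cell toxicity which is not excluded here; 0% = plate median of DMSO wells and 100% = zero luminescence signal; higher percent means less beta-gal luminescence so fewer parasites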
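Read-out: Parasite load inhibition, % | Test system: Mouse NIH/3T3 fibroblasts infected with β-gal-expressing T. cruzi Tulahuen C4 | Amount: 5,000 cells/well | Medium: DMEM, 2% fetal bovine serum | Signal: GalScreen β-gal luminescence, detergent lysis, 60 min | Timing: 3 h attach, ≥90 h co-culture | Also added: Tulahuen C4 trypomastigotes, 5000/well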
Starred values were filed as active, the others as inactive; x = not tested or not shown; + = active, no number. Hits are enriched below; roughly 2% of the tested compounds scored in any of these assays.

SMILES | HIF activator | ARNT-TACC3 inh | AI-2 QS mod | T cruzi repl
O=C(CN1CCOCC1)NCC[C@@H]1CC[C@H](NC(=O)Nc2ccc(C(F)(F)F)cc2)[C@H](CO)O1 | x | -9 | x | x
Oc1ccccc1C=NNC(=S)NN=Cc1ccccc1O | x | 61* | x | x
C[C@@H]1CN([C@@H](C)CO)C(=O)c2cc(C#Cc3ccc(F)cc3)cnc2O[C@H]1CN(C)Cc1ccccn1 | x | 18 | x | x
O=C(C[C@@H]1C[C@H]2c3cc(NC(=O)Nc4ccccc4)ccc3O[C@H]2[C@H](CO)O1)NCCN1CCCCC1 | x | 2 | x | x
CC(C)C(=O)Nc1ccc2c(c1)C(=O)N(C)[C@H]1CC[C@H](CC(=O)Nc3ccc(Cl)cc3)O[C@@H]1CO2 | x | -2 | x | x
COc1cc(CN2CCCC(C)C2)ccc1OCc1ccccc1 (centres undefined) | 0 | 4 | 26 | 35
CNS(=O)(=O)c1cnccc1N1CCN(c2cccc(Cl)c2)CC1 | 0 | 7 | 11 | 15
CS(=O)(=O)NCC(c1cccnc1)N1CCN(c2ccc(F)cc2)CC1 (centres undefined) | 0 | 9 | 15 | 22
Cc1cccc(-n2cc(CN(C)Cc3nccn3C)c(-c3cccc(F)c3)n2)c1 | 0 | x | 12 | 65*
O=C(O)C[C@@H]1C[C@@H]2c3cc(NC(=O)NC4CCCC4)ccc3O[C@@H]2[C@@H](CO)O1 | x | -7 | x | x
Cn1c(N2CCOCC2)c(/C=N/OC(=O)c2ccc(F)cc2)c2ccccc21 | 0 | -9 | 27 | 65*
COc1ccc(CN(C)C[C@H]2OCCCC[C@@H](C)Oc3ccc(NS(=O)(=O)c4c(C)noc4C)cc3C(=O)N([C@@H](C)CO)C[C@@H]2C)cc1 | x | 1 | x | x
Cc1c(CCOC(=O)c2cc([N+](=O)[O-])cc([N+](=O)[O-])c2)sc[n+]1CC(=O)c1ccccc1 | 1 | 5 | 28 | 69*
CNC[C@@H]1Oc2ccc(NC(=O)Cc3ccccc3)cc2C(=O)N([C@@H](C)CO)C[C@@H]1C | x | 0 | x | x
O=C(C[C@@H]1CC[C@@H]2[C@H](COC[C@H](O)CN2C(=O)Nc2ccc(F)cc2)O1)NC1CCC1 | x | 0 | x | x
COc1ccc(/C=C/C(=O)OCCCN(C)C)cc1 | 0 | x | 5 | 57*
Oc1ccccc1/C=N/Nc1ncc(Br)cn1 | 34* | 28 | 11 | 10
C[C@H](CO)N1C[C@H](C)[C@@H](CN(C)C(=O)c2ccncc2)OCCCC[C@H](C)Oc2ccc(NC(=O)Cc3ccccc3)cc2C1=O | x | + | x | x
O=C(Cc1ccc(F)cc1)Nc1ccc(S(=O)(=O)N2CCCC2)cc1 | 1 | -2 | -47 | -9
CCC(c1nnnn1CS(=O)(=O)c1ccc(C)cc1)N1CCN(c2nc3ccccc3s2)CC1 (centres undefined) | 0 | 6 | 10 | 75*
OC(COCC(F)(F)C(F)(F)C(F)(F)C(F)F)Cn1c2ccccc2c2ccccc21 (centres undefined) | 0 | -3 | 20 | 59*
CCN(CC)CCOCCOc1cc(C)c(Cl)c(C)c1 | 0 | -12 | -2 | 64*
CCOC(=O)/C(=C\c1ccccc1)C(=O)c1cc(C(C)=O)c(Nc2ccccc2)s1 | 1 | 7 | 21 | 55*
O=C(c1ccc2ccccc2c1)N1CCN(S(=O)(=O)/C=C/c2ccccc2)CC1 | 0 | -7 | 32 | 55*
Cn1c(N2CCOCC2)c(/C=N/OC(=O)c2cccnc2Cl)c2ccccc21 | 0 | -2 | 6 | 7
SMILES | HIF activator | ARNT-TACC3 inh | AI-2 QS mod | T cruzi repl
CCCCCCCCCn1c2c(c(=N)c3c1CCC3)CCCC2 | -1 | 9 | 18 | 58*
O=C(c1ccc(F)cc1)N(Cc1cccs1)C1CCS(=O)(=O)C1 (centres undefined) | 167* | 1 | 6 | -6
COc1ccc(/C=C2\SC(=S)N(CCC(=O)N3CCOCC3)C2=O)cc1 | 0 | -6 | 18 | -2
CCCOc1ccc(C(=O)NNC(=S)NC(=O)c2ccccc2)cc1 | 1 | 8 | -213* | 19
C[C@@H]1CCCCO[C@H](CN(C)C(=O)Nc2ccccc2)[C@H](C)CN([C@H](C)CO)C(=O)c2cc(NC(=O)c3ccncc3)ccc2O1 | x | -3 | x | x
O=C(c1c[nH]c(C(=O)N2CCN(c3ccccc3F)CC2)c1)c1cccc(Cl)c1Cl | -2 | 0 | 7 | 60*
COc1ccc(-c2csc3ncnc(N4CCN(c5ccccc5OC)CC4)c23)cc1 | -1 | x | 36 | 39
C[C@@H]1CN([C@H](C)CO)C(=O)c2cccc(NC(=O)Nc3ccc4c(c3)OCO4)c2O[C@@H]1CN(C)C(=O)Nc1ccc(F)cc1 | x | -5 | x | x
Cc1ccccc1NC(=S)c1nc2ccccc2[nH]1 | 2 | 49* | 32 | 31
CC(Sc1nc(N)cc(=O)[nH]1)C(=O)Nc1sc2c(c1C#N)CCCC2 (centres undefined) | 0 | -6 | 44 | -24
NS(=O)(=O)c1ccc(Nc2c([N+](=O)[O-])cncc2[N+](=O)[O-])cc1 | -1 | -4 | -93* | 36
C[C@@H]1CN([C@@H](C)CO)C(=O)c2cccc(NS(=O)(=O)c3ccc(Cl)cc3)c2O[C@@H]1CN(C)Cc1ccc(C(F)(F)F)cc1 | x | 2 | x | x
C[C@H]1CN([C@@H](C)CO)S(=O)(=O)c2ccc(-c3ccccc3)cc2O[C@H]1CN(C)C(=O)Nc1ccccc1F | x | 5 | x | x
Cc1ccc(S(=O)(=O)N2CCOC23CCN(C(=O)c2cc(Cl)ccc2Cl)CC3)cc1 | 70* | 0 | -1 | 10
O=C(Nc1ccc(Cl)cc1)Nc1csc([N+](=O)[O-])c1 | 2 | x | -83* | 30
CCN(CC)CCCNC(=O)c1oc2ccc(S(=O)(=O)N3CC(C)CC(C)C3)cc2c1C (centres undefined) | 0 | x | 0 | 56*
CC(C)CN(C(=O)c1cc([N+](=O)[O-])cc([N+](=O)[O-])c1)C1CCS(=O)(=O)C1 (centres undefined) | 3 | -4 | 3 | 57*
COc1ccccc1NS(=O)(=O)c1cc(NC(=O)Nc2ccc(Cl)cc2Cl)ccc1N1CCCCC1 | 0 | -5 | 5 | 59*
O=C(C[C@H]1C=C[C@@H](NC(=O)Nc2ccc3c(c2)OCO3)[C@H](CO)O1)NCCCN1CCOCC1 | x | 1 | x | x
C[C@H]1CN([C@@H](C)CO)C(=O)c2cc(NC(=O)CCN3CCOCC3)ccc2O[C@@H]1CN(C)Cc1ccc(C(=O)O)cc1 | x | -1 | x | x
Cc1cccc(-c2noc(Cc3ccccc3)n2)c1 | 3 | -5 | -69 | -6
O=C(CNC(=O)c1cccs1)OCc1ccc(Cl)cc1 | 0 | -15 | -79* | 4
CCc1ccc(-n2cc(-c3ccc(F)cc3)[n+]3c2SCCC3)cc1 | 0 | -3 | 7 | 56*
CCNc1nc(NCC)nc(Oc2ccc(OCC)nn2)n1 | 1 | -4 | -3 | -12
